SMILES strings stand for the structures. Activity calls are given as the source filed them. No cut-off for these calls is given here.

One experiment deals with HeLa. Description: Cytotoxicity against human HeLa cells assessed as cell viability after 72 hrs by fluorescence microplate reader method. It counts as functional, cell-based. The essentials:
(§1)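 Cells were exposed to three-fold compound dilutions in triplicate for 72 h. Viability was read after adding Calcein AM, as live-cell fluorescence at 485/538 nm (excitation/emission).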

The target in experiment [1] is T1, Cyclin-dependent kinase 2/cyclin E1 (Homo sapiens) (UniProt P24864+P24941). Description: Inhibition of CDK2/Cyclin E in human G361 cells assessed as suppression of nucleophosmin phosphorylation at T199 at 50 uM after 4 hrs by immunoblotting analysis. It counts as cell-based. The conditions noted are these: G-361. Put shortly:
(§2)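 G361 cells synchronized with nocodazole (3 ng/mL, 16 h), then treated 4 h. Phosphorylated CDK substrates detected by immunoblotting, with tubulin as equal-loading control.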

A short description of experiment [2]: Downregulation of cyclin B1 levels in human G361 cells at 20 to 80 uM after 24 hrs by immunoblotting analysis. The format is functional, cell-based. Particulars: G-361. Put shortly: (§3)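 G361 cells treated 24 h, harvested into Laemmli sample buffer. Proteins separated by SDS-PAGE, electroblotted to nitrocellulose, blocked, probed overnight with specific primary antibodies, then peroxidase-conjugated secondary antibodies. Tubulin served as loading control.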

Experiment [3] in a line: Cytotoxicity against human G361 cells assessed as cell viability at 50 uM after 72 hrs by fluorescence microplate reader method. The conditions noted are these: G-361, 72 h, read-out: Activity. It counts as functional.
Experiment [4] in a line: Cell cycle arrest in BrdU pulse labeled human G361 cells assessed as accumulation at G2/M phase after 24 hrs by propidium iodide staining based flow cytometry. The format is functional. The conditions noted are these: G-361.
Experiment [5] is described as follows: Downregulation of Mcl-1 protein level in human G361 cells at 20 to 80 uM after 24 hrs by immunoblotting analysis. The conditions noted are these: G-361. It counts as functional, cell-based. Put shortly:
as §3

Experiment [6] deals with Cyclin-dependent kinase 2/cyclin E1 (Homo sapiens, UniProt P24941). Description: Inhibition of CDK2/Cyclin E (unknown origin) expressed in baculoviral infected insect Sf9 cells using histone H1 as substrate in presence of [gamma-33P]ATP.
In experiment [7] the test system is K562. Description: Cytotoxicity against human K562 cells assessed as cell viability at 50 uM after 72 hrs by fluorescence microplate reader method. The format is functional. Particulars: K562, 72 h, read-out: Activity.
A short description of experiment [8]: Upregulation of Bid protein level in human G361 cells at 20 to 80 uM after 24 hrs by immunoblotting analysis. Particulars: G-361. The format is functional, cell-based. The essentials: as §3
Experiment [9] can be described thus: Cytotoxicity against human HCT116 cells assessed as cell viability after 72 hrs by fluorescence microplate reader method. It counts as functional, cell-based. Particulars: HCT-116, 72 h. The essentials: as §1
The nature of experiment [10]: Upregulation of Bax protein level in human G361 cells at 20 to 80 uM after 24 hrs by immunoblotting analysis. It counts as functional, cell-based. Particulars: G-361. The essentials: as §3
The nature of experiment [11]: Cell cycle arrest in BrdU pulse labeled human G361 cells assessed as accumulation at G1 phase after 24 hrs by propidium iodide staining based flow cytometry. It counts as functional. Particulars: G-361.
Experiment [12] has as its target T1, Cyclin-dependent kinase 2/cyclin E1 (Homo sapiens). Description: Inhibition of CDK2/Cyclin E in human G361 cells assessed as suppression of RB phosphorylation at S780 at 50 uM after 4 hrs by immunoblotting analysis. It counts as cell-based. Particulars: G-361. Put shortly:
as §2

Experiment [13] in a line: Cytotoxicity against human G361 cells assessed as cell viability after 72 hrs by fluorescence microplate reader method. Particulars: G-361, 72 h. The format is functional, cell-based. The essentials:
as §1

Experiment [14] is described as follows: Cell cycle arrest in BrdU pulse labeled human G361 cells assessed as accumulation at sub G1 phase at 80 uM after 24 hrs by propidium iodide staining based flow cytometry (reference value: 0.8%). It counts as functional. The conditions noted are these: G-361.
The test system of experiment [15] is G-361. Description: Induction of apoptosis in human G361 cells assessed as activation of caspases-3/7 at 20 to 80 uM using Ac-DEVD-AMC as substrate after 24 hrs by fluorimetric analysis. It counts as functional, cell-based. The essentials: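 Lysates cleared at 10 000 g, 30 min, 4 °C, equalized for protein, then incubated 3 h with Ac-DEVD-AMC in 25 mM PIPES, 2 mM EGTA, 2 mM MgCl2, 5 mM DTT, pH 7.3. Fluorescence read at 355/460 nm, normalized to untreated control.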

A short description of experiment [16]: Cell cycle arrest in BrdU pulse labeled human G361 cells assessed as accumulation at sub G1 phase after 24 hrs by propidium iodide staining based flow cytometry. Particulars: G-361. The format is functional.
Experiment [17] has as its system G-361. Description: Induction of apoptosis in human G361 cells assessed as activation of caspases-3/7 at 50 uM using Ac-DEVD-AMC as substrate after 6 hrs by fluorescence microplate reader method relative to control. It counts as functional. The essentials:
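G361 cells were seeded at 20,000 cells/well overnight, then treated with compound for 24 h. A 3x caspase-3/7 buffer (HEPES pH 7.4, NaCl, KCl, MgCl2, EGTA, Nonidet P40, CHAPS, sucrose, DTT, PMSF) containing Ac-DEVD-AMC substrate was added, and plates were incubated at 37 °C. Fluorescence at 346/442 nm was read after 6 h and expressed relative to untreated control.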

Experiment [18] has as its system MCF7. Description: Cytotoxicity against human MCF7 cells assessed as cell viability at 50 uM after 72 hrs by fluorescence microplate reader method. It counts as functional. Particulars: MCF7, 72 h, read-out: Activity.
Experiment [19] relates to MCF7. Description: Cell cycle arrest in BrdU pulse labeled human MCF7 cells assessed as accumulation at G2/M phase after 24 hrs by propidium iodide staining based flow cytometry. It counts as functional.
The next experiment addresses CDK9/cyclin T1 (Homo sapiens, UniProt P50750). Description: Inhibition of CDK9/Cyclin T1 (unknown origin) using (YSPTSPS)2KK peptide as substrate in presence of [gamma-33P]ATP. The format is protein-complex assay.
The target of experiment [20] is T1, Cyclin-dependent kinase 2/cyclin E1 (Homo sapiens). Description: Inhibition of CDK2/Cyclin E in human G361 cells assessed as suppression of RB phosphorylation at S807/811 at 50 uM after 4 hrs by immunoblotting analysis. It counts as cell-based. Particulars: G-361. Put shortly: as §2
The nature of experiment [21]: Downregulation of Rb levels in human G361 cells after 24 hrs by immunoblotting analysis. The format is functional, cell-based. The conditions noted are these: G-361. Put shortly: as §3
A further experiment deals with CCRF-CEM. Description: Cytotoxicity against human CEM cells assessed as cell viability after 72 hrs by fluorescence microplate reader method. The format is functional, cell-based. The essentials:
as §1

The nature of experiment [22]: Upregulation of Bak protein level in human G361 cells at 20 to 80 uM after 24 hrs by immunoblotting analysis. Particulars: G-361. It counts as functional, cell-based. Put shortly: as §3
Experiment [23] in a line: Cell cycle arrest in BrdU pulse labeled human G361 cells assessed as accumulation at sub G1 phase at 40 uM after 24 hrs by propidium iodide staining based flow cytometry (reference value: 0.8%). Particulars: G-361. The format is functional.
Experiment [24] is described as follows: Cell cycle arrest in BrdU pulse labeled human G361 cells assessed as accumulation at sub G1 phase at 60 uM after 24 hrs by propidium iodide staining based flow cytometry (reference value: 0.8%). The format is functional. The conditions noted are these: G-361.
The target of a further experiment is CDK7/Cyclin H/MNAT1 (Homo sapiens, UniProt P50613). Description: Inhibition of CDK7/Cyclin H/MAT1 (unknown origin) using (YSPTSPS)2KK peptide as substrate in presence of [gamma-33P]ATP. The format is protein-complex assay.
Experiment [25] is described as follows: Downregulation of cyclin A1 levels in human G361 cells at 20 to 80 uM after 24 hrs by immunoblotting analysis. The format is functional, cell-based. Particulars: G-361. Put shortly:
as §3

Experiment [26] deals with Cyclin-dependent kinase 1/cyclin B1 (Homo sapiens, UniProt P06493). Description: Inhibition of CDK1/Cyclin B (unknown origin) expressed in baculoviral infected insect Sf9 cells using histone H1 as substrate in presence of [gamma-33P]ATP. The format is cell-based.
Experiment [27] relates to MCF7. Description: Cytotoxicity against human MCF7 cells assessed as cell viability after 72 hrs by fluorescence microplate reader method. It counts as functional, cell-based. Particulars: MCF7, 72 h. Put shortly: as §1
Experiment [28] has as its target Cyclin-dependent kinase 4/cyclin D1 (Homo sapiens, UniProt P11802). Description: Inhibition of CDK4/Cyclin D1 (unknown origin) using RPPTLSPIPHIPR peptide as substrate in presence of [gamma-33P]ATP. The format is protein-complex assay.
The target in experiment [29] is T1, Cyclin-dependent kinase 2/cyclin E1 (Homo sapiens). Description: Inhibition of CDK2/Cyclin E in human G361 cells assessed as suppression of PP1alpha phosphorylation at T320 at 50 uM after 4 hrs by immunoblotting analysis. The format is cell-based. The conditions noted are these: G-361. The essentials:
as §2

Experiment [30] addresses Cyclin-dependent kinase 5/CDK5 activator 1 (Homo sapiens, UniProt Q00535). Description: Inhibition of CDK5/p35NCK (unknown origin) using histone H1 as substrate in presence of [gamma-33P]ATP. It counts as protein-complex assay.
For experiment [31], the system named is MCF7. Description: Cell cycle arrest in BrdU pulse labeled human MCF7 cells assessed as accumulation at G1 phase after 24 hrs by propidium iodide staining based flow cytometry. It counts as functional.
Experiment [32] relates to K562. Description: Cytotoxicity against human K562 cells assessed as cell viability after 72 hrs by fluorescence microplate reader method. It counts as functional, cell-based. Particulars: K562, 72 h. Put shortly: as §1
Experiment [33] in a line: Cell cycle arrest in BrdU pulse labeled human G361 cells assessed as accumulation at sub G1 phase at 20 uM after 24 hrs by propidium iodide staining based flow cytometry (reference value: 0.8%). The conditions noted are these: G-361. The format is functional.
Experiment [34] in a line: Inhibition of CDK4/Cyclin D (unknown origin) expressed in baculovirus infected insect Sf9 cells using human pRB as substrate in presence of [gamma-32P]ATP.

Chain of Cyclin-dependent kinase 5/CDK5 activator 1 (Q00535 whole entry): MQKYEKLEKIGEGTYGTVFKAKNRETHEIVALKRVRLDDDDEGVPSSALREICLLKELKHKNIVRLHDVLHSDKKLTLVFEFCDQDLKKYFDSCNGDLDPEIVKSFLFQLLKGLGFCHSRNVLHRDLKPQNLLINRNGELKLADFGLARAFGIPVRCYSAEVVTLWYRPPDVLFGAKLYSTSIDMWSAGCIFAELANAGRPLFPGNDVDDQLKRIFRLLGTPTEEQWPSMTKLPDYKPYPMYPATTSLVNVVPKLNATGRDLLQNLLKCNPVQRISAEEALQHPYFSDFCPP
Chain of Cyclin-dependent kinase 5/CDK5 activator 1 (Q15078 whole entry, further chain): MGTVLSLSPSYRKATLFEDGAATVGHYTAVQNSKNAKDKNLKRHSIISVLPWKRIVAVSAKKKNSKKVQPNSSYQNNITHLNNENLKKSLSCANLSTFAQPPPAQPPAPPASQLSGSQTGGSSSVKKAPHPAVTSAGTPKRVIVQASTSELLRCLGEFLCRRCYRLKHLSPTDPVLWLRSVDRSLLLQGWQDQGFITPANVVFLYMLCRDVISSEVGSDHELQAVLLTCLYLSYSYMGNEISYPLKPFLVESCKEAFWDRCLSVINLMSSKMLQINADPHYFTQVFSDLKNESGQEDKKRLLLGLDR
Chain of CDK9/cyclin T1 (O60563 whole entry): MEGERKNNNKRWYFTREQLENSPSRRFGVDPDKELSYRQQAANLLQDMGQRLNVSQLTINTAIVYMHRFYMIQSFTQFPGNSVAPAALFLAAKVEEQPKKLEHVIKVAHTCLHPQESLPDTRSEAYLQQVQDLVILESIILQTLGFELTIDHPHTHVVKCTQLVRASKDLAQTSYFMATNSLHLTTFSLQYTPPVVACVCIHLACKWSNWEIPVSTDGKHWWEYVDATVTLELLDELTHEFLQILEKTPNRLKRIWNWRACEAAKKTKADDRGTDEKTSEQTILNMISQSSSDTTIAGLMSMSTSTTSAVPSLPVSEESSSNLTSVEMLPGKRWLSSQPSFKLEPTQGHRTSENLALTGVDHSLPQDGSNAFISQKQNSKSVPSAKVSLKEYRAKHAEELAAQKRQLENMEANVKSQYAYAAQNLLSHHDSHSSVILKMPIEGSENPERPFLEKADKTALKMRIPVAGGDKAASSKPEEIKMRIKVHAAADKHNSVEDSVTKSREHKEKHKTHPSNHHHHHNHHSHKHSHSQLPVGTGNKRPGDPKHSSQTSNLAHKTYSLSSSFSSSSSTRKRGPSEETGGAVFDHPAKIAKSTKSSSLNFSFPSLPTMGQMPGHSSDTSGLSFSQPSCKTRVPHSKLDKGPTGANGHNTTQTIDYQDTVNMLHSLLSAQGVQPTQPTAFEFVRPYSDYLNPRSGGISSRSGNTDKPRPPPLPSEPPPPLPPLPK
Chain of CDK9/cyclin T1 (P50750 whole entry): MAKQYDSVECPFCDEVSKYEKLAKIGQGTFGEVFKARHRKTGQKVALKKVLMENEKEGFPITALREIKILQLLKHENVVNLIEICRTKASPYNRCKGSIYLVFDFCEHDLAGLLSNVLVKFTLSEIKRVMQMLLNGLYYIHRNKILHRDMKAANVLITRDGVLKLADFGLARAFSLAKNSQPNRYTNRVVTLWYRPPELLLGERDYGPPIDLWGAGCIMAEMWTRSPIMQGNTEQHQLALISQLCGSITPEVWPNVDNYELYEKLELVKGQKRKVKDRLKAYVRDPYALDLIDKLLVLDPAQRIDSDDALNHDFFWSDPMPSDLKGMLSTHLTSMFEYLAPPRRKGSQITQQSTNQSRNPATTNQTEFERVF
Chain of Cyclin-dependent kinase 1/cyclin B1 (P06493 whole entry): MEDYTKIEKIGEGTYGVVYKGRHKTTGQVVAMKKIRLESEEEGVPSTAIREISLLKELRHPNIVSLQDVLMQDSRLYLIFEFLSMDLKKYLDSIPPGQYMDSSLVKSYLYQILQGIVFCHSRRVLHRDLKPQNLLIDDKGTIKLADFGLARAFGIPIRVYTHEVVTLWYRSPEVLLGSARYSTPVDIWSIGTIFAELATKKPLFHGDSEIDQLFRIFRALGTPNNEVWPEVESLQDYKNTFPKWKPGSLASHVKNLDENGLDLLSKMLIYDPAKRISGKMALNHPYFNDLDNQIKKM
Chain of Cyclin-dependent kinase 1/cyclin B1 (P14635 whole entry, further chain): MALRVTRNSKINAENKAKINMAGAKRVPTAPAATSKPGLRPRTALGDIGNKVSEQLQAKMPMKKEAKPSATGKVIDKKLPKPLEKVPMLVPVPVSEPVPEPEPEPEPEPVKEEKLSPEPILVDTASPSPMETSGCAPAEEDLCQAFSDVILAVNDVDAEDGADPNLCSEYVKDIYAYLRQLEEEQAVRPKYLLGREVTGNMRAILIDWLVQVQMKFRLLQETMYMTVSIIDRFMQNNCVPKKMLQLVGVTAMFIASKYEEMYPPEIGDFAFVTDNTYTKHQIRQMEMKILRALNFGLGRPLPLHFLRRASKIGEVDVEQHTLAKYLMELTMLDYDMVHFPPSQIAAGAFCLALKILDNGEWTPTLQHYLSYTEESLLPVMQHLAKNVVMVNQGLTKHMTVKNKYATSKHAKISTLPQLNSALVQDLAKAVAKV
Chain of Cyclin-dependent kinase 4/cyclin D1 (P11802 whole entry): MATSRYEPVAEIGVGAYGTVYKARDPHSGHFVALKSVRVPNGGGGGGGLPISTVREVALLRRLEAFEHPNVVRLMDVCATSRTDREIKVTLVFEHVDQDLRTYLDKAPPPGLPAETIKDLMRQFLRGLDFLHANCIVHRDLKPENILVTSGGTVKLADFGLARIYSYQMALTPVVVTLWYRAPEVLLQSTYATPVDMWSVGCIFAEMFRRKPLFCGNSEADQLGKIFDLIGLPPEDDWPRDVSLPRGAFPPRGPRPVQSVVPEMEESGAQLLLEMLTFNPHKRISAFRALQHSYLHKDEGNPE
Chain of Cyclin-dependent kinase 4/cyclin D1 (P24385 whole entry, further chain): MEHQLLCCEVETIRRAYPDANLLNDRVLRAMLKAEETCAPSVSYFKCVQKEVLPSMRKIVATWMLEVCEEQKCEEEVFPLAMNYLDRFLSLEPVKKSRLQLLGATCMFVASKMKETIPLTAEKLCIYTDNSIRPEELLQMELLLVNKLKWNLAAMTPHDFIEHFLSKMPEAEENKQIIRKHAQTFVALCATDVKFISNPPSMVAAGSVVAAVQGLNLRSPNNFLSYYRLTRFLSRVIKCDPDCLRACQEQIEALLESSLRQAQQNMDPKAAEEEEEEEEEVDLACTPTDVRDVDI
Chain of CDK7/Cyclin H/MNAT1 (P51946 whole entry): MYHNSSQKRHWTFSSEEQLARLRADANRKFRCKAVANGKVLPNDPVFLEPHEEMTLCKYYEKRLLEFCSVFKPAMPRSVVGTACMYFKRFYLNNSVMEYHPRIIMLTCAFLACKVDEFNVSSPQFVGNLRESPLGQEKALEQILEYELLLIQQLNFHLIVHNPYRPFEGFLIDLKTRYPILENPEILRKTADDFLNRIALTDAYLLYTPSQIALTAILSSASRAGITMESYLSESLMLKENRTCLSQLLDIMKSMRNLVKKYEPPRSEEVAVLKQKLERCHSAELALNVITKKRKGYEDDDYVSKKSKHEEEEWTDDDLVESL
Chain of CDK7/Cyclin H/MNAT1 (P50613 whole entry): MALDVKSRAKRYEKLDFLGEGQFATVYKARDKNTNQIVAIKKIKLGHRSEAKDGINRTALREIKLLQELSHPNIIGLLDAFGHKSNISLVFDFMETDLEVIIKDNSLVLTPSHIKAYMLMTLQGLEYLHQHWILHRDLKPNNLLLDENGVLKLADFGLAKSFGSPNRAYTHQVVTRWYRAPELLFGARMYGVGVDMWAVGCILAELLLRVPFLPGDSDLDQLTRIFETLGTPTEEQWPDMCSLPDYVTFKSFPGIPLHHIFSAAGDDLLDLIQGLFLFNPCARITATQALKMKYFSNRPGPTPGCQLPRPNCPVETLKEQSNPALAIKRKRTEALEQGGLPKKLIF
Chain of CDK7/Cyclin H/MNAT1 (P51948 whole entry, further chain): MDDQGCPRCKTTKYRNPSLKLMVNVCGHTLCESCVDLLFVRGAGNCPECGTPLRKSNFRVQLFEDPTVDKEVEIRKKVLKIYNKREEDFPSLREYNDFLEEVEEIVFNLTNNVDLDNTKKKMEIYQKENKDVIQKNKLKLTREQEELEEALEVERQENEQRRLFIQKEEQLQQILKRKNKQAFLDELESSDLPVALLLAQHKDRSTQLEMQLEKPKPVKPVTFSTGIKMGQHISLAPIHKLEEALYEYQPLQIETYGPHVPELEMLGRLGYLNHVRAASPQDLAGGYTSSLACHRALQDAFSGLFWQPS

In the case of `c1cnc2[nH]c(-c3cnnn3CCCc3c[nH]c4ncccc34)cc2c1`, the IC50 in the experiment with HeLa is > 50 µM; in experiment [6] (read-out: IC50), 2 µM; in experiment [6] (read-out: pIC50 (converted)) it was 2 µM; in experiment [9] it was > 50 µM; in experiment [13], 31.5 µM; on CDK9/cyclin T1, 9 µM. Also, the IC50 in the experiment with CCRF-CEM was 31 µM; at CDK7/Cyclin H/MNAT1 it was > 50 µM; in experiment [26], 11.5 µM; in the experiment on MCF7 [27], > 25 µM; in experiment [28], 9 µM; in experiment [30], 10.7 µM. For the same compound, the IC50 with K562 [32] stood at 39.9 µM. The inhibition entry in experiment [1], in experiment [12], in experiment [20] and in experiment [29] was “Active” throughout. Further, the outcome in experiment [2], in experiment [4], in experiment [5], in [8], in experiment [10] and in experiment [11] was Active. Also, the result (in the experiment with G-361 [15]; in the experiment with MCF7 [19]; in experiment [22]; in experiment [25]; in the experiment with MCF7 [31]) was Active. Besides, the viability at 50 µM was determined as 32.4% in experiment [3], 57.4% in the experiment on K562 [7] and 55.4% in the experiment with MCF7 [18]. Further, the Activity in experiment [14] was 34.7%; in [16], “Dose-dependent effect”; in [21], “Dose-dependent effect”; in [23], 10%; in experiment [24], 22.1%; in experiment [33], 2.4%. Also, the “fold change (FC)” value in the experiment on G-361 [17] is reported as 13.8.
In the case of `O=C1c2ccccc2-[n+]2ccc3c([nH]c4ccccc43)c21` [FASCAPLYSIN CHLORIDE], the IC50 in experiment [34] is 0.35 µM.

Values taken from ChEMBL document CHEMBL3763042, “Synthesis, biological evaluation and molecular modeling of a novel series of 7-azaindole based tri-heterocyclic compounds as potent CDK2/Cyclin E inhibitors” (Eur J Med Chem, 2016).
